Consider five molecules from ChEMBL document CHEMBL3576763, “Synthesis and Biological Activities of 5-Thio-α-GalCers” (2015).

The structures appear in SMILES notation. Active and inactive are the calls of the source. The calls are words filed in the database; no cut-off is given here.

For assay [1], the system named is iNKT. The assay can be described thus: Immunostimulatory activity in B6 mouse iNKT cells assessed as induction of IFN-gamma production at 1000 ng/ml incubated for 16 hrs followed by brefeldin A addition measured after 2 hrs by flow cytometric analysis (reference value: 0.6%). The class given is functional. In a few lines:
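Mouse splenocytes stimulated with glycolipid in vitro; IFN-γ measured in cells gated as CD3+DX5+CD1d tetramer+ NKT cells. Control cells held in complete 1640 medium only; PMA plus ionomycin used as positive control.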
Background: Flow cytometry measures light scatter and fluorescence of single cells or particles in a stream.

The test system of assay [2] is Mus musculus. Description: Immunostimulatory activity in B6 mouse assessed as induction of IFN-gamma production in serum at 100 ug/kg, ip by ELISA. The class given is functional, organism-based. In a few lines: (§1)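 Glycolipid given intraperitoneally to B6 mice at 100 μg/kg. Serum IFN-γ and IL-4 measured at several time points after injection. Two mice per group, each mouse's serum assayed individually at each time.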
Background: An ELISA detects its analyte on a solid surface through an enzyme-linked reagent.

The subject of assay [3] is Mus musculus. Description: Immunostimulatory activity in B6 mouse assessed as induction of IL-4 production in serum at 100 ug/kg, ip measured after 12 hrs by ELISA. The assay is classed as functional, organism-based. An outline of the steps:
as §1

The test system of assay [4] is Mus musculus. Description: Immunostimulatory activity in B6 mouse assessed as induction of IFN-gamma production in serum at 100 ug/kg, ip measured at 6 to 24 hrs by ELISA. The class given is functional. In a few lines:
as §1

Assay [5] relates to Mus musculus. The assay can be described thus: Immunostimulatory activity in B6 mouse assessed as induction of IL-4 production in serum at 100 ug/kg, ip measured at 3 hrs by ELISA. The assay is classed as functional, organism-based. An outline of the steps:
as §1

The test system of assay [6] is Mus musculus. The assay can be described thus: Immunostimulatory activity in B6 mouse assessed as induction of IFN-gamma production in serum at 100 ug/kg, ip after 24 hrs by ELISA. The class given is functional. An outline of the steps: as §1
In assay [7] the test system is Mus musculus. The assay can be described thus: Immunostimulatory activity in B6 mouse assessed as induction of IL-4 production in serum at 100 ug/kg, ip measured up to 12 hrs by ELISA. The class given is functional, organism-based. In a few lines: as §1
Assay [8] has as its system iNKT. The assay can be described thus: Immunostimulatory activity in B6 mouse iNKT cells assessed as induction of IFN-gamma production incubated for 16 hrs followed by brefeldin A addition measured after 2 hrs by flow cytometric analysis in presence of ionomycin (reference value: 0.6%). The class given is functional.

As for `CCCCCCCCCCCCCC[C@@H](O)[C@@H](O)[C@H](CO[C@H]1S[C@H](CO)[C@H](O)[C@H](O)[C@H]1O)NC(=O)CCCCCCC`, the Activity in the assay with iNKT [1] was found to be 1.4%. For the same molecule, the outcome in the assay on Mus musculus [2] and with Mus musculus [3] was inactive.
For the molecule `CCCCCCCCCCCCCCCCCCCCCCCCCC(=O)N[C@@H](CO[C@H]1O[C@H](CO)[C@H](O)[C@H](O)[C@H]1O)[C@H](O)[C@H](O)CCCCCCCCCCCCCC` [RGI-7000], the Activity in the assay with Mus musculus [4] was 2127 pg/mL; in the assay with iNKT [1] it was 4.1%. The outcome with Mus musculus [5] was Active.
As for `CCCCCCCCCCCCCCCCCCCCCCCCCC(=O)N[C@@H](CO[C@H]1S[C@H](CO)[C@H](O)[C@H](O)[C@H]1O)[C@H](O)[C@H](O)CCCCCCCCCCCCCC`, the results for the Activity in the assay on iNKT [1] and with Mus musculus [6] were 8.5% and 1722 pg/mL, respectively. Also, in the assay on Mus musculus [3], the outcome was inactive. The outcome with Mus musculus [7] was Active.
Take `CCCCCCCCCCCCCC(=O)O[C@@H]1[C@@H](C)[C@@]2(O)[C@@H](C=C(CO)C[C@]3(O)C(=O)C(C)=C[C@@H]23)[C@@H]2C(C)(C)[C@]12OC(C)=O` [PHORBOL MYRISTATE ACETATE]: the Activity with iNKT [8] amounted to 8.5%.
Turning to `CCCCCCCCCCCCCC[C@@H](O)[C@@H](O)[C@H](CO[C@H]1S[C@H](CO)[C@H](O)[C@H](O)[C@H]1O)NC(=O)CCCCCCCCCCCCC`, the Activity with iNKT [1] worked out at 6%. The result in the assay on Mus musculus [2] was Active. The result with Mus musculus [3] and in the assay with Mus musculus [7] was inactive.
